Converted amounts (≈) assume the structure as drawn.
Tests used:
Candida albicans [1] = experiment: Antimicrobial activity against Candida albicans harboring MRR1 gene by microdilution method; type: functional
Outline: (§1)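 MRR1 alleles were expressed from the ADH1 promoter as single-copy integrations in C. albicans SC5314 mrr1Δ mutants, selected with nourseothricin. Broth microdilution was run in HR medium with NaHCO3 and 0.2 M phosphate buffer (pH 7.2), using serial twofold dilutions. Starting assay concentrations were fluconazole 200 μg/ml, cerulenin 50 μg/ml and brefeldin A 200 μg/ml.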

Candida dubliniensis [2] = experiment: Antimicrobial activity against Candida dubliniensis harboring MRR1 CM2 mutant gene by microdilution method; type: functional; outline: as §1
Candida albicans [3] = experiment: Antimicrobial activity against mrr1-deficient Candida albicans by microdilution method; type: functional
Outline: (§2)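 Broth microdilution was run in HR medium with NaHCO3 and 0.2 M phosphate buffer (pH 7.2), using serial twofold dilutions. Starting assay concentrations were fluconazole 200 μg/ml, cerulenin 50 μg/ml and brefeldin A 200 μg/ml. Fluconazole stock was prepared in water; cerulenin and brefeldin A stocks were in DMSO. Strains were kept at −80°C and subcultured on YPD at 30°C.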

Candida dubliniensis [4] = experiment: Antimicrobial activity against Candida dubliniensis harboring MRR1 CD57 mutant gene by microdilution method; type: functional; outline: as §1
Candida albicans [5] = experiment: Antimicrobial activity against Candida albicans harboring MRR1 CD51-2A mutant gene by microdilution method
Candida albicans [6] = experiment: Antimicrobial activity against wild-type Candida albicans SC5314 by microdilution method; type: functional; outline: as §2
Candida dubliniensis [7] = experiment: Antimicrobial activity against Candida dubliniensis harboring MRR1 CD57B mutant gene by microdilution method; type: functional; outline: as §1
Candida albicans [8] = experiment: Antimicrobial activity against Candida albicans harboring MRR1 CD57A mutant gene by microdilution method
Candida albicans [9] = experiment: Antimicrobial activity against Candida albicans harboring MRR1 CD51-2B mutant gene by microdilution method
Candida dubliniensis [10] = experiment: Antimicrobial activity against Candida dubliniensis harboring MRR1 CM1 mutant gene by microdilution method; type: functional; outline: as §1
Candida albicans [11] = experiment: Antimicrobial activity against Candida albicans harboring P683S mutation in MRR1F5 gene by microdilution method

| Compound | MIC (Candida albicans [1]) | MIC (Candida dubliniensis [2]) | MIC (Candida albicans [3]) | MIC (Candida dubliniensis [4]) | MIC (Candida albicans [5]) | MIC (Candida albicans [6]) | MIC (Candida dubliniensis [7]) | MIC (Candida albicans [8]) | MIC (Candida albicans [9]) | MIC (Candida dubliniensis [10]) | MIC (Candida albicans [11]) |
| --- | --- | --- | --- | --- | --- | --- | --- | --- | --- | --- | --- |
| C/C=C/C/C=C/CCC(=O)[C@H]1O[C@H]1C(N)=O [CERULENIN] | 0.2 µg/mL (≈ 0.896 µM) | 3.13 µg/mL (≈ 14 µM) | 0.2 µg/mL (≈ 0.896 µM) | 0.2 µg/mL (≈ 0.896 µM) | 3.13 µg/mL (≈ 14 µM) | 0.2 µg/mL (≈ 0.896 µM) | 3.13 µg/mL (≈ 14 µM) | 3.13 µg/mL (≈ 14 µM) | 0.78 µg/mL (≈ 3.49 µM) | 0.2 µg/mL (≈ 0.896 µM) | 6.25 µg/mL (≈ 28 µM) |
| C[C@H]1CCC/C=C/[C@@H]2C[C@H](O)C[C@H]2[C@H](O)/C=C/C(=O)O1 [BREFELDIN A] | 1.56 µg/mL (≈ 5.56 µM) | 12.5 µg/mL (≈ 44.6 µM) | 1.56 µg/mL (≈ 5.56 µM) | 1.56 µg/mL (≈ 5.56 µM) | 12.5 µg/mL (≈ 44.6 µM) | 1.56 µg/mL (≈ 5.56 µM) | 12.5 µg/mL (≈ 44.6 µM) | 12.5 µg/mL (≈ 44.6 µM) | 3.13 µg/mL (≈ 11.2 µM) | 1.56 µg/mL (≈ 5.56 µM) | 25 µg/mL (≈ 89.2 µM) |
| OC(Cn1cncn1)(Cn1cncn1)c1ccc(F)cc1F [FLUCONAZOLE] | 0.1 µg/mL (≈ 0.327 µM) | 0.78 µg/mL (≈ 2.55 µM) | 0.1 µg/mL (≈ 0.327 µM) | 0.1 µg/mL (≈ 0.327 µM) | 0.78 µg/mL (≈ 2.55 µM) | 0.1 µg/mL (≈ 0.327 µM) | 0.78 µg/mL (≈ 2.55 µM) | 0.78 µg/mL (≈ 2.55 µM) | 0.39 µg/mL (≈ 1.27 µM) | 0.1 µg/mL (≈ 0.327 µM) | 3.13 µg/mL (≈ 10.2 µM) |
